Activity calls are given as the source filed them. No cut-off for these calls is given here.
Columns and labels:
MCF7 [1] = assay: Selectivity index, ratio of IC50 for HLF to IC50 for human MCF7 cells
HeLa [2] = assay: Cytotoxicity against human HeLa cells assessed as lethality at 5 uM at 0 degC after 30 mins by MTT assay; assay type: functional, cell-based
Outline: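 HeLa cells were incubated with peptide over a range of concentrations at 0 or 37 °C for 30 min. Lethality was then measured by MTT, with A490 read after DMSO solubilization.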

MCF7 [3] = assay: Induction of reactive oxygen species generation in human MCF7 cells at 5 uM after 30 mins by DCFH-DA staining-based fluorescence assay; assay type: functional, cell-based
Outline: (§1)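 Cells in 96-well plates were loaded with DCFH-DA for 20 min at 37 °C, then treated with or without 5 μM peptide for 30 min. After a PBS wash, DCF fluorescence was read at 485/535 nm and expressed as fold change versus untreated cells.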

HeLa [4] = assay: Induction of appearance of rounded human HeLa cells at 5 uM after 30 mins by microscopic method; assay type: functional, cell-based
Outline: (§2)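 HeLa cells were co-incubated with 5 μM peptide for 30 min. Morphology was then examined under the microscope.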

HeLa [5] = assay: Cytotoxicity against human HeLa cells assessed as lethality at 5 uM after 30 mins in presence of caspase-3 inhibitor Ac-DEVD-CHO by MTT assay; assay type: functional
Outline: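 HeLa cells were seeded at 1 × 10^4 cells/well and grown 24 h. They were pretreated 30 min with 50 μM Ac-DEVD-CHO, then incubated with or without 5 μM peptide for 30 min. Survival was measured by MTT: 4 h with MTT, DMSO solubilisation, absorbance at 490 nm.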

HeLa [6] = assay: Cytotoxicity against human HeLa cells assessed as cell mortality at 5 uM after 30 mins by Hoechst 33342/propidium iodide staining-based assay; assay type: functional
Outline: (§3)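 HeLa cells treated with 5 μM peptide were co-stained with Hoechst 33342 (stains all nuclei) and propidium iodide (stains only membrane-compromised cells). Fluorescence imaging was done at time points up to 30 min.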

HeLa [7] = assay: Selectivity index, ratio of IC50 for human 293T cells to IC50 for human HeLa cells; assay type: functional
[8] = Induction of reactive oxygen species generation in HLF at 5 uM after 30 mins by DCFH-DA staining-based fluorescence assay; conditions: human, 0.5 h; outline: as §1
[9] = Drug uptake in cytoplasm of human HeLa cells at 5 uM after 2 to 30 mins using iridium dye labeled compound by confocal microscopic method; assay type: ADME, cell-based
Outline: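 Peptides were labelled at the N-terminal His with [Ir(ppy)2(H2O)2]OTf: 200 μM each, mixed 1:1 in PBS, 2 h at 37 °C in the dark. HeLa cells (1 × 10^5 per dish, grown 24 h) were exposed to 5 μM labelled peptide. Live-cell confocal images were taken at 0, 5 and 15 min (excitation 403 nm, emission 500–560 nm).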

[10] = Cytotoxicity against human 293T cells assessed as cell viability after 24 hrs by MTT assay; assay type: cell-based, HEK-293T
Outline: (§4)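 MTT viability assay. Cells were seeded at 1 × 10^4 cells/well in complete medium and grown 24 h. Medium was replaced with fresh medium containing peptide over a concentration series and incubated 24 h. MTT (5 mg/mL) was added for 4 h, formazan was dissolved in DMSO, and A490 was read. IC50 was derived from mean ± SD of three independent experiments.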

A549 [11] = assay: Selectivity index, ratio of IC50 for human 293T cells to IC50 for human A549 cells; assay type: functional
[12] = Hemolytic activity in mouse RBC after 1 hr; assay type: ADME, cell-based, Erythrocyte; conditions: red blood cells
Outline: (§5)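 Heparinized fresh mouse blood: RBCs were washed three times in 0.9% saline and diluted to 4.0 × 10^8 cells/mL. Peptides at various concentrations were incubated with the RBCs 1 h at 37 °C. After centrifugation at 1000 rpm for 10 min, supernatant absorbance was read at 540 nm, with 1% Triton X-100 set as 100% hemolysis.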

HeLa [13] = assay: Induction of reactive oxygen species generation in human HeLa cells at 5 uM after 30 mins by DCFH-DA staining-based fluorescence assay; assay type: functional, cell-based; outline: as §1
HeLa [14] = assay: Induction of apoptosis in human HeLa cells assessed as late apoptotic cells at 5 uM after 15 mins by annexin V/FITC staining-based flow cytometric method relative to control; assay type: functional
Outline: (§6)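 Cells were grown 24 h in 6-well plates, then exposed to 5 μM peptide for 15 min. They were collected, washed twice with PBS, and stained with annexin V-FITC plus PI for 20 min at room temperature in the dark before flow cytometry.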

A549 [15] = assay: Induction of reactive oxygen species generation in human A549 cells at 5 uM after 30 mins by DCFH-DA staining-based fluorescence assay; assay type: functional, cell-based; outline: as §1
HeLa [16] = assay: Cytotoxicity against human HeLa cells assessed as cell viability after 24 hrs by MTT assay; assay type: functional, cell-based; outline: as §4
HeLa [17] = assay: Induction of apoptosis in human HeLa cells assessed as necrotic cells at 5 uM after 15 mins by annexin V/FITC staining-based flow cytometric method relative to control; assay type: functional; outline: as §6
[18] = Induction of reactive oxygen species generation in human 293T cells at 5 uM after 30 mins by DCFH-DA staining-based fluorescence assay; assay type: cell-based; conditions: hek-293t, 0.5 h; outline: as §1
HeLa [19] = assay: Induction of apoptosis in human HeLa cells assessed as caspase-3 activation at 5 uM after 5 mins by caspase-glo assay; assay type: functional, cell-based
Outline: (§7)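 Cells in 96-well plates were exposed to 5 μM peptide for 5, 10, 15 or 30 min, or 1, 2, 3 or 4 h. Caspase-Glo 3/7 reagent was added, the plate shaken 30 s and incubated 2 h at room temperature, and luminescence was read.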

HeLa [20] = assay: Cytotoxicity against human HeLa cells assessed as lethality at 5 uM after 30 mins by MTT assay; assay type: functional
Outline: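 HeLa cells were grown in DMEM with 10% FBS and seeded at 1 × 10^4 cells/well, then grown 24 h. Medium was replaced with fresh medium containing 5 μM peptide for 30 min. MTT was added for 4 h and formazan was dissolved in DMSO (10 min, 37 °C). Lethality was read as absorbance at 490 nm.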

HeLa [21] = assay: Induction of apoptosis in human HeLa cells assessed as viable cells at 5 uM after 15 mins by annexin V/FITC staining-based flow cytometric method (reference value: 99.8%); assay type: functional; conditions: 0.25 h, read-out: Activity; outline: as §6
HUVEC [22] = assay: Cytotoxicity against HUVEC assessed as cell viability after 24 hrs by MTT assay; assay type: cell-based, Homo sapiens; outline: as §4
MCF7 [23] = assay: Cytotoxicity against human MCF7 cells assessed as cell viability after 24 hrs by MTT assay; assay type: functional, cell-based; outline: as §4
HeLa [24] = assay: Selectivity index, ratio of IC50 for HUVEC to IC50 for human HeLa cells
HeLa [25] = assay: Cytotoxicity against human HeLa cells assessed as cell mortality at 5 uM after 6 hrs by MTT assay; assay type: functional, cell-based
[26] = Cytotoxicity against HLF assessed as cell viability after 24 hrs by MTT assay; set-up: species or system Homo sapiens; outline: as §4
A549 [27] = assay: Cytotoxicity against human A549 cells assessed as cell viability after 24 hrs by MTT assay; assay type: functional, cell-based; outline: as §4
HeLa [28] = assay: Induction of shrinkage of human HeLa cells at 5 uM after 30 mins by microscopic method; assay type: functional, cell-based; outline: as §2
MCF7 [29] = assay: Selectivity index, ratio of IC50 for HUVEC to IC50 for human MCF7 cells
HeLa [30] = assay: Induction of apoptosis in human HeLa cells assessed as caspase-3 cleavage at 5 uM after 5 mins by Western blot method; assay type: functional, cell-based
Outline: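 HeLa cells (8 × 10^5 per 100 mm dish, grown 24 h) were exposed to 5 μM peptide for 5, 10 or 15 min. Lysates (with 1 mM PMSF) were run on 15% SDS-PAGE and blotted to PVDF. Blots were probed overnight at 4 °C with rabbit monoclonal anti-cleaved caspase-3, then HRP goat anti-rabbit, and detected by ECL with actin as loading control.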

A549 [31] = assay: Selectivity index, ratio of IC50 for HUVEC to IC50 for human A549 cells
HeLa [32] = assay: Cytotoxicity against human HeLa cells assessed as cell mortality at 5 uM after 5 mins by MTT assay; assay type: functional, cell-based
HUVEC [33] = assay: Induction of reactive oxygen species generation in HUVEC at 5 uM after 30 mins by DCFH-DA staining-based fluorescence assay; assay type: cell-based; conditions: human, 0.5 h; outline: as §1
HeLa [34] = assay: Selectivity index, ratio of IC50 for HLF to IC50 for human HeLa cells
HeLa [35] = assay: Induction of morphological changes in human HeLa cells at 5 uM after 30 mins by microscopic method; assay type: functional, cell-based; outline: as §2
MCF7 [36] = assay: Selectivity index, ratio of IC50 for human 293T cells to IC50 for human MCF7 cells; assay type: functional
HeLa [37] = assay: Induction of apoptosis in human HeLa cells assessed as early apoptotic cells at 5 uM after 15 mins by annexin V/FITC staining-based flow cytometric method (reference value: 0.1%); assay type: functional; outline: as §6
HeLa [38] = assay: Cytotoxicity against human HeLa cells assessed as cell mortality at 5 uM after 5 mins by Hoechst 33342/propidium iodide staining-based assay; assay type: functional; outline: as §3
A549 [39] = assay: Selectivity index, ratio of IC50 for HLF to IC50 for human A549 cells
HeLa [40] = assay: Induction of apoptosis in human HeLa cells assessed as caspase-3 activation at 5 uM after 1 to 4 hrs by caspase-glo assay; assay type: functional, cell-based; outline: as §7
[41] = Hemolytic activity in mouse RBC at 0.39 to 50 uM after 1 hr; assay type: ADME, cell-based; conditions: erythrocyte; outline: as §5

## CC(C)C[C@H](NC(=O)[C@H](CCCNC(=N)N)NC(=O)[C@H](CC(C)C)NC(=O)[C@H](CC(C)C)NC(=O)[C@H](CCCNC(=N)N)NC(=O)[C@H](CCCNC(=N)N)NC(=O)[C@H](CC(C)C)NC(=O)[C@H](CCCNC(=N)N)NC(=O)[C@H](CC(C)C)NC(=O)[C@H](CC(C)C)NC(=O)[C@H](CCCNC(=N)N)NC(=O)[C@H](CC(C)C)NC(=O)[C@H](CC(C)C)NC(=O)[C@H](CCCNC(=N)N)NC(=O)CNC(=O)CNC(=O)[C@@H](N)Cc1cnc[nH]1)C(N)=O
MCF7 [1]
  Ratio IC50: 4
HeLa [2]
  Activity: inactive
MCF7 [3]
  Activity: Active
HeLa [4]
  Activity: Active
HeLa [5]
  Activity: 20%
HeLa [6]
  Activity: Active
HeLa [7]
  Ratio IC50: 4
[8]
  Activity: Non-toxic
[9]
  Drug uptake: Active
[10]; Homo sapiens, HEK-293T
  IC50: 41.6 µM
A549 [11]
  Ratio IC50: 4
[12]
  HC50 at 1 h: > 200 µM
HeLa [13]
  Activity: Active
HeLa [14]
  Activity: 7.7%
A549 [15]
  Activity: Active
HeLa [16]
  IC50: 4.2 µM
HeLa [17]
  Activity: 0.1%
[18]
  Activity: Non-toxic
HeLa [19]
  Activity: Active
HeLa [20]
  Activity: 56%
HeLa [21]
  viability at 5 µM: 46.3%
HUVEC [22]; Homo sapiens, HUVEC
  IC50: 19 µM
MCF7 [23]; MCF7, 24 h
  IC50: 4.5 µM
HeLa [24]
  Ratio IC50: 4
HeLa [25]
  Activity: Active
[26]; Homo sapiens, HLF
  IC50: 21.4 µM
A549 [27]; A549, 24 h
  IC50: 4.8 µM
HeLa [28]
  Activity: Active
MCF7 [29]
  Ratio IC50: 4
HeLa [30]
  Activity: Active
A549 [31]
  Ratio IC50: 4
HeLa [32]
  Activity: inactive
HUVEC [33]
  Activity: Non-toxic
HeLa [34]
  Ratio IC50: 4
HeLa [35]
  Activity: inactive
MCF7 [36]
  Ratio IC50: 4
HeLa [37]
  Activity: 45.9%
HeLa [38]
  Activity: inactive
A549 [39]
  Ratio IC50: 4
HeLa [40]
  Activity: inactive

## H-HGGKLLKLLKKLLKLLK-NH2
[10]; human, hek-293t
  Activity: Toxic
HeLa [16]
  IC50: 3.3 µM
HUVEC [22]; human, huvec
  Activity: Toxic
MCF7 [23]
  Activity: Active
[26]; human, hlf
  Activity: Toxic
A549 [27]
  Activity: Active
[41]
  Activity: Toxic

From ChEMBL document CHEMBL3826940, “Amphipathicity Determines Different Cytotoxic Mechanisms of Lysine- or Arginine-Rich Cationic Hydrophobic Peptides in Cancer Cells” (J Med Chem, 2016)
